The source made the active and inactive calls. The calls are words filed in the database; no cut-off is given here.
Columns and labels:
[1] = Intrinsic clearance in human liver microsomes at 1 uM preincubated for 5 mins followed by NADPH addition and measured after 45 mins by LC/MS/MS analysis; type: ADME, microsome; conditions: read-out: CLH
[2] = Half life in Sprague-Dawley rat liver microsomes at 1 uM preincubated for 5 mins followed by NADPH addition and measured by LC/MS/MS analysis; type: ADME, microsome; conditions: microsomes, 1 µM
[3] = Maximum plasma concentration in BALB/c mouse at 25 mg/kg, po via gavage by […]; type: ADME, organism-based; set-up: dose 25 mg/kg, route oral
Outline: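 Single oral gavage dose of 25 mg/kg in BALB/c mice; blood sampled at 1, 2, 4, 6, 10, 16, 24 h. Plasma is diluted in PBS with ketoconazole internal standard, extracted with 80% acetonitrile, dried and redissolved. Analysed by reversed-phase HPLC with UV at 291/250 nm, 0.1 μM detection limit. Lifetime is time until undetectable.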

[4] = Drug uptake in BALB/c mouse blood at 25 mg/kg, po via gavage measured after 4 hrs post dose by […]; type: ADME, organism-based; conditions: read-out: Drug uptake
Outline: (§1)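 BALB/c mice get a single oral gavage dose of 25 mg/kg; tissues are collected 4 h post-dose. About 100 mg tissue is diluted 5-fold in PBS and homogenized. Homogenate is extracted as for plasma (ketoconazole internal standard, acetonitrile extraction) and quantified by HPLC-UV at 291 nm, 0.1 μM detection limit, n=2.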

[5] = Drug uptake in BALB/c mouse brain at 25 mg/kg, po via gavage measured after 4 hrs post dose by […]; type: ADME, organism-based; conditions: read-out: Drug uptake; outline: as §1
[6] = Drug uptake in BALB/c mouse liver at 25 mg/kg, po via gavage measured after 4 hrs post dose by […]; type: ADME, organism-based; conditions: read-out: Drug uptake; outline: as §1
[7] = molecular target: Lanosterol 14-alpha-demethylase (Trypanosoma brucei brucei (strain 927/4 GUTat10.1)) (UniProt Q385E8); assay: Inhibition of Trypanosoma brucei […] CYP51 expressed in Escherichia coli using [3-3H]-obtusifoliol as substrate after 60 mins by LC-MS analysis
Outline: (§2)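 Reconstituted reaction: 1 μM purified CYP51, 2 μM T. brucei NADPH-P450 reductase, 100 μM dilauroylphosphatidylcholine, isocitrate dehydrogenase/isocitrate regeneration, 50 mM K phosphate pH 7.2, 10% glycerol. [3-3H]sterol substrate at 50 μM final (eburicol for T. cruzi; obtusifoliol for T. brucei and L. infantum) with inhibitor at 1.1 μM final. Preincubate 60 s at 37 °C, start with 100 μM NADPH, run 60 min, EtOAc extraction. Gives % inhibition of 14α-demethylation, triplicate, mean ± SD.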

[8] = molecular target: Sterol 14-alpha demethylase (Trypanosoma cruzi (strain CL Brener)) (UniProt Q7Z1V1); assay: Inhibition of Trypanosoma cruzi Y CYP51 expressed in Escherichia coli using [3-3H]-eburicol as substrate after 60 mins by LC-MS analysis; outline: as §2
Mus musculus [9] = assay: Toxicity in Swiss Webster mouse at 200 mg/kg, po administered as single dose measured after 48 hrs measured at 48 hrs post dose; type: organism-based; conditions: in vivo
Outline: (§3)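 Swiss Webster mice (21–23 g, n=3) get a single oral 200 mg/kg dose, given as in the PK study. They are inspected for toxic and sub-toxic signs per OECD guidelines (behaviour, motility, neurological state, skin, fur), and body weight is tracked 0–48 h. At 48 h, mice are euthanized and organ weights are normalized to body weight. Blood is taken for haematology and plasma biochemistry.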

[10] = Lipophilicity, log P of the compound; type: physicochemical; conditions: octanol/water
Mus musculus [11] = assay: Toxicity in Swiss Webster mouse assessed as alteration in body to organ ratio at 200 mg/kg, po administered as single dose measured after 48 hrs; type: organism-based; conditions: in vivo; outline: as §3
Mus musculus [12] = assay: Toxicity in Swiss Webster mouse assessed as effect on liver weight at 200 mg/kg, po administered as single dose measured after 48 hrs; type: organism-based; conditions: in vivo; outline: as §3

Lanosterol 14-alpha-demethylase (Trypanosoma brucei brucei (strain 927/4 GUTat10.1)), sequence (Q385E8 1-481): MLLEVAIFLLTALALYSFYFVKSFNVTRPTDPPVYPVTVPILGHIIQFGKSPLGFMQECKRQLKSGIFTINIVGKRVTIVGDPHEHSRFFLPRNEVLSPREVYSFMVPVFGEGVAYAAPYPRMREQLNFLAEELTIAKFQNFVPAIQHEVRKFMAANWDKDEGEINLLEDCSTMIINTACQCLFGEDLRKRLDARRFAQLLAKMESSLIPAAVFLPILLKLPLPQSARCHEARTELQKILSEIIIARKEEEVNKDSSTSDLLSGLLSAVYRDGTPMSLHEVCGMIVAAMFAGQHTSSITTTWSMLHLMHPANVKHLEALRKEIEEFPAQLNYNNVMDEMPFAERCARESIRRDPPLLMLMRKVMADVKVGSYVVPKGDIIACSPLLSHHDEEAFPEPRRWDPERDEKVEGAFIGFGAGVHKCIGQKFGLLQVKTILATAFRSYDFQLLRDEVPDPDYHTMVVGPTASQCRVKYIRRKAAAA
Sterol 14-alpha demethylase (Trypanosoma cruzi (strain CL Brener)), sequence (Q7Z1V1 whole entry, looked up): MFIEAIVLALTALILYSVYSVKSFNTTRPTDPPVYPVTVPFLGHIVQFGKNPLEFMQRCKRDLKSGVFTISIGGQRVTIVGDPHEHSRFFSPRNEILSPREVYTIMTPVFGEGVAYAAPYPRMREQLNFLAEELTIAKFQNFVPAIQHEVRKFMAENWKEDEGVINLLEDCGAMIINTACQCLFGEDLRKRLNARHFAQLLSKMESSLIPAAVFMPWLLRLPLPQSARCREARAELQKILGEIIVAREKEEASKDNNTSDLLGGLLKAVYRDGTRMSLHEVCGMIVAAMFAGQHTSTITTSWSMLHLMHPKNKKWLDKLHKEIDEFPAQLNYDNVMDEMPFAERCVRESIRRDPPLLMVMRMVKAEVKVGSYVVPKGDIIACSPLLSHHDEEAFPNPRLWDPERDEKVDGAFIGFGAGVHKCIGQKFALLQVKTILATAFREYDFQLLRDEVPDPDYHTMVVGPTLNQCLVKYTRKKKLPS

With `O=C(N[C@@H](Cn1ccnc1)c1c(F)cc(-c2ccc(F)cc2)cc1F)c1ccc(-c2nnc(-c3ccccc3)o2)cc1` the CLint scaled at 1 µM [1] was 19.4 mL/min/kg, the t1/2 [2] was 50 min and the Cmax [3] was 25 µM. The concentration at 4 h [4] was 25 µM, the concentration at 4 h [5] was 3 µM and the concentration at 4 h [6] was 120 µM. For the same compound, the inhibition [7] was “Active”, the inhibition [8] was “Active” and the NOAEL (Mus musculus [9]) was > 200 mg/kg. For the same compound, the logP [10] was 5.6, the Activity (Mus musculus [11]) was “Non-Toxic” and the Activity (Mus musculus [12]) was “Non-Toxic”.

From ChEMBL document CHEMBL4257584, “Sterol 14α-Demethylase Structure-Based Optimization of Drug Candidates for Human Infections with the Protozoan Trypanosomatidae” (J Med Chem, 2018)
